{"source": "BindingDB's records for doi:10.1016/j.bmc.2008.10.024", "about": "(National Cancer Institute-Frederick, 2008)", "target": "E3 ubiquitin-protein ligase Mdm2 (Homo sapiens, UniProt Q00987)", "sequence (Q00987 whole entry, the tested form may be a part)": "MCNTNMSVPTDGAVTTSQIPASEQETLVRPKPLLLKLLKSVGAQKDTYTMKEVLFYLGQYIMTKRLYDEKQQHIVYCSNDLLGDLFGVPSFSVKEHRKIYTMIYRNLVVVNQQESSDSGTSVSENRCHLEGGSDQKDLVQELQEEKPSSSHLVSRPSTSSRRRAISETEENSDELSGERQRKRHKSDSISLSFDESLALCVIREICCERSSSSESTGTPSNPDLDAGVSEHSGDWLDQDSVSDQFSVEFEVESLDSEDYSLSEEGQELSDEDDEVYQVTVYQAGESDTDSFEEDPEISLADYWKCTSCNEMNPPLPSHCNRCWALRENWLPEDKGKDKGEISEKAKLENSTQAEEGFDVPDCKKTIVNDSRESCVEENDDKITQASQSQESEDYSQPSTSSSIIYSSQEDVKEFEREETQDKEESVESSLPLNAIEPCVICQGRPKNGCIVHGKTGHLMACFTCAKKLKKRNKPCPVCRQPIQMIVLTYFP", "experiment": "Inhibition of GST fused human Hdm2 assessed as polyubiquitylation by electrochemiluminescence assay", "in_short": "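Cell-free ubiquitylation. Lysate GST-Hdm2 captured on glutathione-coated wells for 1 h at RT. E1/UbcH5B were pre-charged with ubiquitin, ATP and DTT in PBS for 30 min, then added with sample for 30 min at RT. Read-out was ruthenium anti-polyubiquitin electrochemiluminescence, normalised between no-inhibitor (0%) and EDTA (100%). Tested at 100–0.02 µg/mL in quadruplicate.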", "data": [{"smiles": "NCCc1c2c(c3c4c(c5ccccc5nc14)C=CN3)OCS2", "note": "[Lissoclinidine B]", "values": [{"measurement": "IC50", "value": 58.6, "unit": "µM"}]}]}
